# An excerpt weighted towards active compounds, which were near 1.9% of everything screened.
# MBD2 DNA inh – blocks human MBD2 binding to methylated DNA. TR-FRET, MBD2 binding to methylated oligonucleotide. inhibition, % at 4.4 µM. hit rate 0.31% among 370,000. AID 686964; in the data active means inhibition above about 13%
# Casp6 inh – blocks human caspase-6 cleavage activity; AID 686996; P55212; hit rate 0.53% among 350,000; inhibition, % at 12.5 µM; purified caspase-6, Z-VEID-R110 cleavage fluorescence;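 active means mean inhibition across replicates at least about 35%, with every replicate also reaching that limit, limit read from the data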;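 further: 0% = median of neutral control wells and 100% = no fluorescence left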
# Target sequence (P55212 24-179 limits assumed): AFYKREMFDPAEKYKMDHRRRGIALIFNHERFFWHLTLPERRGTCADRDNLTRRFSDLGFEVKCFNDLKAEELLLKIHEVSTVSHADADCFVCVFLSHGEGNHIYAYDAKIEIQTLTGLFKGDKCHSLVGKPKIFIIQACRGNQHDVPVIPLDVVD
# Target sequence (P55212 194-293 limits assumed): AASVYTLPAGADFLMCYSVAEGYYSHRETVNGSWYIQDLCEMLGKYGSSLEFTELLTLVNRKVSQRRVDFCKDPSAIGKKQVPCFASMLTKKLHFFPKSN
# UHRF1 binding – UHRF1 methyl-DNA binding inhibition; hit rate 0.75% among 370,000; inhibition, % at 4.4 µM; Q96T88; UHRF1 binding to methylated oligo, TR-FRET; AID 687016; in the data active means inhibition above about 21%;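 further: UHRF1 SRA domain binding a hemimethylated CpG hairpin DNA probe; 0% = median of test compound wells and 100% = reference inhibitor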
# LEDGF integ inh – blocks HIV-1 LEDGF/p75-dependent DNA integration; TR-FRET IN-LEDGF/p75 DNA integration, Eu/Cy5; inhibition, % at 3.7 µM; hit rate 0.64% among 370,000;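 active means inhibition above the screen-wide mean plus 3 SD, cut at about 13% in these data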;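 further: signal is the Cy5 over europium emission ratio at 671 and 618 nm; 0% = plate median of compound wells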
# NSD2 HMT inh – inhibitors of human histone methyltransferase NSD2; O96028; NSD2 peptide methylation, AlphaScreen, 120 min; inhibition, % at 12.5 µM; hit rate 0.54% among 310,000; AID 743445; in the data active means inhibition above about 50%
# TDP2 inh – TDP2 (human) inhibition, absorbance primary screen. inhibition, % at 12.8 µM. recombinant TDP2, T5PNP hydrolysis, p-nitrophenol absorbance 415 nm. hit rate 0.34% among 370,000. O95551. AID 720702;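 active means inhibition above the mean of all tested compounds plus 3 SD, set per campaign, cut at about 25% in these data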;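 further: 0% = DMSO with enzyme and 100% = buffer with substrate but no TDP2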
#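 Evaluation: % inhibition relative to enzyme-containing and enzyme-free wells. Material: recombinant human TDP2. Benchmarks: enzyme-free and DMSO wells. Timing: enzyme reaction with compound for 2 h at 37 °C. Compound dosing: 12.8 µM only. Measured by: p-Nitrophenol epi absorbance. Reagent: T5PNP substrate at 5 mM, a TopII-DNA adduct mimic. Replication: single well per compound.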
# TDP2 inh conf – human TDP2 inhibition, confirmation | AID 743263 | hit rate 22% among 1,100 | shares compounds with TDP2 inh | recombinant human TDP2, absorbance read-out | inhibition, % at 12.8 µM; in the data active means inhibition above about 25%;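 further: 0% = vehicle with enzyme and 100% = no enzyme buffer only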
# The depositor's hits bear a star; x = no result shown.
SMILES,MBD2 DNA inh,Casp6 inh,UHRF1 binding,LEDGF integ inh,NSD2 HMT inh,TDP2 inh,TDP2 inh conf
Cc1[nH][nH]c(=O)c1C(c1c(C)[nH][nH]c1=O)c1cn(Cc2ccc(Cl)c(Cl)c2)c2ccccc12,-1,22,18,5,98*,44*,27*
COc1cc(CCC(=O)Nc2nccs2)cc(OC)c1OC,3,0,-2,0,-4,29*,-5
CCNc1nc(NCC)n2c(SCC(=O)Nc3cc(Cl)ccc3OC)nnc2n1,1,4,2,0,0,25*,-7
Cc1ccccc1C(OCC(O)CN1CCN(CCO)CC1)c1ccccc1 (configuration not stated),-2,-1,1,1,1,27*,7
CC1=NN(c2ccc(Cl)cc2)C(=O)C1,3,3,16,2,4,58*,6
CC1(C)CC(=O)C=C(Nc2ccc(O)c(C(=O)O)c2)C1,1,22,-5,1,2,25*,0
COc1cccc(C(=O)O)c1OS(=O)(=O)c1ccc(C)cc1,-5,x,-1,-1,-1,4,x
CCOC(=O)C1CCCN(C2=C(NS(=O)(=O)c3ccc(Br)cc3)C(=O)c3ccccc3C2=O)C1 (configuration not stated),-1,x,-2,22*,46,43*,13
CCOc1ccc2nc(SCC(=O)NCC3CCCO3)c(C#N)cc2c1 (configuration not stated),3,-1,7,3,-4,27*,-2
CC(=O)N(C)C[C@@H]1Oc2cc(C#CC(C)C)ccc2S(=O)(=O)N([C@H](C)CO)C[C@H]1C,x,3,x,x,x,x,x
CC1CCN(CCCNC(=O)c2ccc(CS(=O)(=O)Cc3ccc(Cl)cc3)o2)CC1,-1,-32,-1,2,3,27*,-8
CC(C)NC(=O)Nc1ccc2c(c1)C(=O)N([C@H](C)CO)C[C@@H](C)[C@H](CN(C)Cc1ccc(C(=O)O)cc1)OCCCC[C@@H](C)O2,x,-2,x,x,x,x,x
C[C@@H]1CCCCO[C@H](CN(C)Cc2ccc(C(=O)O)cc2)[C@H](C)CN([C@@H](C)CO)C(=O)c2cc(NS(=O)(=O)c3ccc(Cl)cc3)ccc2O1,x,-1,x,x,x,x,x
C[C@@H]1CCCCO[C@@H](CN(C)C(=O)Nc2ccc(F)cc2)[C@H](C)CN([C@H](C)CO)C(=O)c2cc(NC(=O)C3CCCCC3)ccc2O1,x,-2,x,x,x,x,x
CCC(=O)N(CC)C1=C(O)c2ccccc2C(=O)C1=O,-8,40*,-10,4,17,29*,19
O=C(O)CN1C(=O)/C(=C\c2cc(Br)ccc2OCc2ccc(Cl)cc2)SC1=S,1,77*,-4,0,19,26*,17
Cn1c(=S)[nH]c2sc3c(c2c1=O)CCC(C(C)(C)C)C3 (configuration not stated),-1,4,-3,-3,8,27*,-3
COc1ccc(NC(=O)N(C)C[C@H]2Oc3ccc(NC(=O)Cc4cn(C)c5ccccc45)cc3CC(=O)N([C@H](C)CO)C[C@H]2C)cc1,x,-1,x,x,x,x,x
C[C@@H]1CCCCO[C@H](CN(C)C(=O)Nc2ccc(F)cc2)[C@@H](C)CN([C@H](C)CO)C(=O)c2cc(NC(=O)Nc3ccc(F)cc3)ccc2O1,x,-1,x,x,x,x,x
COc1ccc(CCNCC(=O)Nc2ccc(C)c(S(=O)(=O)N(C)C)c2)cc1OC,5,2,4,0,-2,32*,9
N#Cc1ccc(-c2ccc3c(c2)[C@H]2[C@H](CCN2C(=O)CN2CCOCC2)[C@H](CO)N3)cc1,x,5,x,x,x,x,x
Cc1cc(Cl)c2oc(C(=O)N3CCN(C(=O)c4ccco4)CC3)c(C)c2c1,-1,-54,-2,2,11,31*,-1
COc1ccc(OC)c(NC2c3ncccc3C(=O)N2Cc2ccco2)c1 (configuration not stated),9,7,5,-1,2,8,x
C=CCOC(=O)C1=C(C)NC2(O)c3ccccc3C(=O)C12O (configuration not stated),-9,x,-7,2,4,43*,22
CCOC(=O)c1nc2cc3n(c(CC(C)C)c-2c1C)CC(C)=C3C,-4,x,-5,-1,6,5,x
COc1ccc(NC(=O)Nc2ccc3c(c2)C(=O)N([C@H](C)CO)C[C@H](C)[C@H](CN(C)C(=O)NC(C)C)OCCCC[C@@H](C)O3)cc1,x,-2,x,x,x,x,x
CCCOc1ccc(N)cc1N,-8,x,6,38*,68*,29*,22
COc1ccc(COC(=O)c2cccc(S(=O)(=O)N3CCN(C(C)=O)CC3)c2)cc1F,2,0,-3,-1,-3,25*,7

# Bioassay records: PubChem BioAssay, several laboratories
